Only some compounds are listed: those with a hit (about 4.6% of all), similar ones and a draw of the others.
ALR inh: blocks human ALR sulfhydryl oxidase activity; AID 485317; P55789; 3.8% of 290,000 active; purified ALR, DTT oxidation, H2O2 HRP-luminol luminescence; inhibition, % (concentration not given with the values);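 active = mean replicate inhibition above about 79%, with every replicate also reaching it, limit read from the data; inconclusive = only one of the two criteria met; inactive = mean below limit and not every replicate reaching it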
NALP1 yeast inh: inhibitors of NALP1 inflammasome in yeast; S. cerevisiae NALP1/ASC/caspase-1 growth, X-gal OD620, 72 h; inhibition, % at 10 µM; 0.61% of 280,000 active; in the data active = inhibition mostly above about 24%, no sharp cut-off; inactive = mostly below about 32%
DSG3 Ab inh: human desmoglein-3 autoantibody binding inhibition; DSG3-coupled beads, scFv-anti-DSG3-GFP binding, flow cytometry; active compounds read low; binding (percent of control), % at 10 µM; P32926; 0.48% of 310,000 active;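 active = binding more than 3 SD below its plate's average and above zero; inconclusive = below that plate limit but binding exactly zero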;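 note: hits lower antibody fragment binding to DSG3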
PolyA inhibitor: yeast polyadenylation inhibition | S. cerevisiae SKY197-pL101 polyadenylation reporter, beta-gal luminescence; efflux-impaired pdr1/pdr3 knockout yeast; score 100 = 6 SD above DMSO | activity score, % at 12 µM | 0.02% of 300,000 active | AID 1875;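 active = lowest replicate activity score at least 50, where 100 means six control SD above control mean; inconclusive = lowest score under 50 but half or more replicates reach 50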;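 note: yeast exposed to compound for 9 h at 30 °C; higher score means more reporter readthrough which indicates perturbed polyadenylation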
NLRP3 yeast inh: inhibitors of NALP3 inflammasome in yeast. Yeast reconstituted NLRP3/ASC/caspase-1, beta-gal luminescence, 24 h. inhibition, % at 10 µM. 0.39% of 330,000 active;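 active = inhibition of 50% or more; inactive = inhibition below 50%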;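 note: plate controls were induced DMSO wells for no effect and uninduced yeast grown without galactose for full effect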
Arr AP2 block: blocks beta-arrestin peptide binding to AP2 adaptin | FITC-arrestin peptide / GST-AP2 beads, flow cytometry; AP2 beta2 appendage carries R879A mutation | inhibition, % at 10 µM | 0.31% of 340,000 active;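 active = inhibition above a set limit, near 3 SD of compounds lacking own fluorescence, cut at about 54% in these data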;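 note: plate controls were DMSO wells for no effect and 5 µM unlabelled arrestin peptide for full effect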
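System: GST-tagged AP2 beta2-adaptin appendage (R879A) on 4 µm glutathione beads / Reagent: FITC-arrestin peptide, 50 nM / Detection: HyperCyt-sampled flow cytometry, FL1 channel, ex 488/em 535 nm / Timing: 12 min plus 1 h, RT / Buffer or medium: PBS plus Tween 20 (0.05%) and BSA (0.1%)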
* = called active by the depositor; ? = inconclusive; · = no result shown.

SMILES | ALR inh | NALP1 yeast inh | DSG3 Ab inh | PolyA inhibitor | NLRP3 yeast inh | Arr AP2 block
Cc1ccc(CNC(=O)CCNC(=O)N2CCn3c2nc2ccccc23)cc1 | 94* | 15 | 90 | -12 | 7 | 25
O=C(Nc1cccc(OCC(=O)N2CCOCC2)c1)c1ccc(C(F)(F)F)cc1 | -2 | 12 | 98 | 26 | 3 | -4
CCOC(=O)COc1ccc2ccccc2c1/C=C/[N+](=O)[O-] | · | 79* | 74 | -31 | · | -1
CCCCn1c(N)c(N(CC(C)C)C(=O)C(C)SCc2nc3sc(C)c(C)c3c(=O)[nH]2)c(=O)[nH]c1=O (stereo not given) | -24 | · | 101 | -8 | 19 | 37
Cc1ccc(-c2sc(C)nc2CC(=O)O)cc1 | 27 | 14 | 116 | 13 | 14 | 12
Cc1ccc(Nc2nc(Cl)nc(NC(C)(C)C)n2)cc1 | 9 | 18 | 101 | 13 | 2 | -19
Nc1ccc(S(=O)(=O)c2ccccc2)nc1 | · | -1 | 93 | -4 | -1 | -17
CCOC(=O)c1cnn(-c2ccccc2)c1NC(=O)c1ccccc1C | -1 | 25 | 99 | 1 | 8 | 24
Cn1nccc1NC(=O)CC1(CC(=O)O)CCCCC1 | -2 | 10 | 112 | 5 | 10 | 35
Cn1c(SCC(=O)c2ccc(-c3ccccc3)cc2)nnc1-c1ccco1 | 88* | -9 | 83 | -15 | 11 | -3
C/C(=N\Nc1ccccn1)c1ccc(N2CCOCC2)cc1 | 98* | -12 | 116 | 12 | 7 | -18
CC(C)(C)OC(=O)NCC(=O)N1CCC(C(=O)O)CC1 | -11 | 20 | 107 | 12 | 15 | 11
COc1cc2c(cc1OC)C(C)N(C(=O)Cn1ncc3c1-c1ccccc1OC3)CC2 (stereo not given) | -73 | 25 | 89* | 1 | 10 | 25
COc1cccc(CNC(=O)CCNC(=O)N2CCn3c2nc2ccccc23)c1 | 98* | -3 | 100 | -3 | 16 | 4
COc1ccccc1NC(=O)N(C)C[C@H]1Oc2ncc(C#CCN(C)C)cc2C(=O)N([C@H](C)CO)C[C@H]1C | · | · | 106 | · | · | ·
COC(=O)CCC(=O)Nc1ccc(N=Nc2ccccc2)cc1 | -5 | 6 | -11* | -19 | 7 | 16
COc1cc(C2C(C(=O)OC(C)C)=C(C)Nc3[nH]c(=O)[nH]c(=O)c32)ccc1O (stereo not given) | 79* | -12 | 98 | -6 | -5 | 28
N=C1/C(=C\c2ccc(SCc3ccccc3)o2)C(=O)N=C2SC(CC(=O)N3CCOCC3)=NN12 | 98* | · | 94 | 0 | 12 | 4
Oc1ccc2cc(Br)ccc2c1CN1CCCC1 | 76* | 2 | 108 | -48 | 7 | 4
O=C(CSc1nc2ccccc2o1)Nc1nc2c(s1)CCCC2 | · | · | 91 | · | · | 14
Cc1nn(CC(=O)NNC(=S)Nc2ccccc2)c(C)c1[N+](=O)[O-] | 80* | 14 | 112 | 24 | 10 | 5
CN(C)S(=O)(=O)c1ccc(NC(=O)Cn2nc(-c3ccc4c(c3)OCCO4)ccc2=O)cc1 | · | · | 100 | · | · | 18
COc1ccc(Nc2nc(N3CCCC3)c3ccccc3n2)cc1 | · | 18 | 84 | -17 | 36 | 3
COc1ccc(NC(=O)CSc2nc3ccsc3c(=O)n2Cc2ccccn2)c(OC)c1 | 96* | -2 | 115 | -16 | 7 | 22
N#CCCn1cc(/C=C2\NC(=S)N(c3ccccc3)C2=O)c(-c2ccc(F)cc2)n1 | -1 | 29 | 1.1* | 0 | 18 | -9
CC1=Nc2ccccc2N=C(N)C1c1ccccc1 (stereo not given) | 96* | 7 | 90 | -15 | 3 | 39
Cc1cc(C)nc(NS(=O)(=O)c2ccc(NC(=O)Cc3ccccc3)cc2)n1 | 0 | 3 | 102 | 23 | 0 | -2
COc1cc(/C=C2/SC(=S)N(CCC(=O)Nc3cccnc3)C2=O)cc(OC)c1OC | · | · | 95 | · | · | ·
CCOC(=O)c1ccc(-c2ccc(/C=N/NC(=O)c3cncc(Br)c3)o2)cc1 | -5 | 33 | 75* | 14 | 5 | 8
CN(C)S(=O)(=O)n1cc(/C=C(\NC(=O)c2ccccc2F)C(=O)N2CCCCC2)c2ccccc21 | · | · | 96 | · | · | ·

Assay outcomes deposited in PubChem BioAssay by several laboratories.
